Calls of active or inactive are those of the source. The calls are words filed in the database; no cut-off is given here.

We go through 66 compounds from ChEMBL document CHEMBL1138585, “Synthesis and evaluation of arylalkoxy- and biarylalkoxy-phenylamide and phenylimidazoles as potent and selective sphingosine-1-phosphate receptor subtype-1 agonists” (Bioorg Med Chem Lett, 2009).

The test system of one assay is Mus musculus. Put plainly: Immunomodulatory activity in C57BL/6 mouse assessed as lymphopenia at 10 mg/kg, po after 6 hrs by complete blood count analysis. The assay is classed as functional. The gist of the method:
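The amino-alcohol (unphosphorylated) form was given orally to mice, in single doses from 0.3 to 10 mg/kg, with the main screen at 10 mg/kg. Circulating lymphocytes were counted 6 h post-dose. Lymphopenia was expressed as the percent decrease in circulating lymphocytes relative to a time-matched vehicle control group.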

The species entered for assay [1] is Homo sapiens. Nature of the assay: Ratio of IC50 for human S1P3 receptor to IC50 for human S1P1 receptor.
For assay [2], the target named is T1, Sphingosine 1-phosphate receptor 1 (Homo sapiens, UniProt P21453). Put plainly: Displacement of [33P]sphingosine-1-phosphate from human S1P1 receptor.
Assay [3] concerns the target T2, Sphingosine 1-phosphate receptor 3 (Homo sapiens, UniProt Q99500). Nature of the assay: Displacement of [33P]sphingosine-1-phosphate from human S1P3 receptor.
The target in assay [4] is T2, Sphingosine 1-phosphate receptor 3. Put plainly: Agonist activity at human S1P3 receptor assessed as stimulation of [35S]GTPgammaS binding. The assay is classed as functional. (In general: Binding of GTPγS marks nucleotide exchange on a G protein.)
The species entered for assay [5] is Homo sapiens. Put plainly: Ratio of EC50 for human S1P3 receptor to EC50 for human S1P1 receptor.
In assay [6] the target is T3, Sphingosine 1-phosphate receptor 4 (Homo sapiens, UniProt O95977).
T3 sequence (O95977 whole entry): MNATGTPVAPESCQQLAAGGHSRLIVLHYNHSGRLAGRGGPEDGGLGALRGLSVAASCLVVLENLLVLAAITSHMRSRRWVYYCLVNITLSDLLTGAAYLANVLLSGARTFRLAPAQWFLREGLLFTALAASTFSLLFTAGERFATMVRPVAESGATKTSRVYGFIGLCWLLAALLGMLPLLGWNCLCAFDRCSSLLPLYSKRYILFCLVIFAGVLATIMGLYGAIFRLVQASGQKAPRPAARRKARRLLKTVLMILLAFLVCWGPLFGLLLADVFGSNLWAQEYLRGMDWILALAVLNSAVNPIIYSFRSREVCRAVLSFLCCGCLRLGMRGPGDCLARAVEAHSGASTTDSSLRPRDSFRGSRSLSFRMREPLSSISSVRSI
Put plainly: Displacement of [33P]sphingosine-1-phosphate from human S1P4 receptor.

The target of assay [7] is Sphingosine 1-phosphate receptor 5 (Homo sapiens, UniProt Q9H228). Nature of the assay: Displacement of [33P]sphingosine-1-phosphate from human S1P5 receptor.
For assay [8], the target named is T1, Sphingosine 1-phosphate receptor 1. Put plainly: Agonist activity at human S1P1 receptor assessed as stimulation of [35S]GTPgammaS binding. The assay is classed as functional.

T1 sequence (P21453 whole entry): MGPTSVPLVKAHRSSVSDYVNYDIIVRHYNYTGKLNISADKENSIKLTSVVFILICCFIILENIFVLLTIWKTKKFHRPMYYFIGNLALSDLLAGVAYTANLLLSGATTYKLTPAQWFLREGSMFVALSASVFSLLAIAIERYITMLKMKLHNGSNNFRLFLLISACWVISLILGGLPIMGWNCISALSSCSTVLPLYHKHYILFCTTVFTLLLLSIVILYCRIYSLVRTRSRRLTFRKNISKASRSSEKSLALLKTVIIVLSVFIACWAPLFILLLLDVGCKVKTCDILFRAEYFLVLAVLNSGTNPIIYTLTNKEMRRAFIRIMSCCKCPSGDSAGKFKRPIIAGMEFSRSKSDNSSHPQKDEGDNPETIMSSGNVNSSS
T2 sequence (Q99500 whole entry): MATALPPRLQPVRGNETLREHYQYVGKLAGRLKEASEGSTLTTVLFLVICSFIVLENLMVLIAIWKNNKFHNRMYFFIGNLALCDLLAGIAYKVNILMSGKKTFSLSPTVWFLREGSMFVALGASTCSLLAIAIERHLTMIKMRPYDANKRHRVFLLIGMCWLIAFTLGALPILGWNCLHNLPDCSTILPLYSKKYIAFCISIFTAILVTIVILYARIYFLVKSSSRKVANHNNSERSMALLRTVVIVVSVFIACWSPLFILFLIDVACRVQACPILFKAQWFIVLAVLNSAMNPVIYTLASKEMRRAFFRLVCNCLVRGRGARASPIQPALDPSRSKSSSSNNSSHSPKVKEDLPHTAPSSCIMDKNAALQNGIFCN
Chain of Sphingosine 1-phosphate receptor 5 (Q9H228 whole entry): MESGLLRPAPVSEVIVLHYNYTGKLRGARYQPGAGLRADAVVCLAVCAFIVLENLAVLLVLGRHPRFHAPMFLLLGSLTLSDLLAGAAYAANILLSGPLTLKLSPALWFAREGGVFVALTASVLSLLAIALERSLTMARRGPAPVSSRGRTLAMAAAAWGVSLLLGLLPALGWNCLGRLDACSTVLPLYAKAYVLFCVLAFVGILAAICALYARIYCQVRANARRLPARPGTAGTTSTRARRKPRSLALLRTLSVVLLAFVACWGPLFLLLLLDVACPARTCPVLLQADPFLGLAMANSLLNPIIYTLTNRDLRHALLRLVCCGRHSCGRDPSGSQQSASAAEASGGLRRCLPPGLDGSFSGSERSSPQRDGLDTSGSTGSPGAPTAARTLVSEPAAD

As to `C[C@](N)(CO)C(=O)Nc1ccc(Oc2cccc(OCc3ccccc3)c2)cc1`, the Activity in the assay on Mus musculus turned out to be 10%.

With `C[C@](N)(COP(=O)(O)O)C(=O)Nc1ccc(OCCc2ccc(-c3cccs3)cc2)cc1`, the Ratio IC50 in the assay listed under Homo sapiens [1] stood at 178. For the same compound, the figures for the IC50 in assay [2] and in [3] were 21 nM and 3750 nM, respectively.

As for `CCCOc1cccc(-c2ccc(NC(=O)[C@@](C)(N)CO)cc2)c1`, the Activity in the assay on Mus musculus was 20%.

For the compound `COc1ccc(CCOc2ccc(NC(=O)[C@@](C)(N)CO)cc2)cc1`, the result in the assay on Mus musculus was inactive.

On to `C[C@](N)(CO)C(=O)Nc1ccc(-c2ccc3c(c2)OCO3)cc1`, for which, in the assay on Mus musculus, the Activity is reported as 40%.

As to `COc1ccc(CCCCOc2ccc(NC(=O)[C@@](C)(N)COP(=O)(O)O)cc2)cc1`, in the assay filed under Homo sapiens [1], the Ratio IC50 was 21. Further, the IC50 (in general, the concentration that inhibits the measured activity by half) in assay [2] was 4.75 nM; in assay [3], 100 nM.

As to `CCCCOc1ccc(Oc2ccc(NC(=O)[C@@](C)(N)CO)cc2)cc1`, the outcome in the assay on Mus musculus was inactive.

For `C[C@](N)(COP(=O)(O)O)C(=O)Nc1ccc(OCCc2ccc(-c3ccccc3C#N)cc2)cc1`, the Ratio IC50 in the assay listed under Homo sapiens [1] was determined as 87. The results for the IC50 in assay [2] and in [3] were 12 nM and 1040 nM, respectively.

`C[C@](N)(CO)C(=O)Nc1ccc(OCCc2ccc(-c3ccccc3Cl)cc2)cc1`: the Activity in the assay on Mus musculus worked out at 75%.

`C[C@](N)(CO)C(=O)Nc1ccc(OCCc2ccc(-c3cccc(C(F)(F)F)c3)cc2)cc1`: the Activity in the assay on Mus musculus was found to be 51%.

Turning to `COc1ccc(CCCCOc2ccc(NC(=O)[C@@](C)(N)CO)cc2)cc1`, the Activity in the assay on Mus musculus is reported as 60%.

As for `CCCCOc1cccc(Oc2ccc(NC(=O)[C@@](C)(N)CO)cc2)c1`, the outcome with Mus musculus was inactive.

As to `C[C@](N)(COP(=O)(O)O)C(=O)Nc1ccc(OCCCCCc2ccccc2)cc1`, the EC50 – broadly, the concentration that produces a half-maximal response – was 1.38 nM in assay [4] and 1.1 nM in assay [8]. In the assay filed under Homo sapiens [1], the Ratio IC50 was found to be 1.7. In addition, in the assay listed under Homo sapiens [5], the Ratio EC50 was 1.3. Besides, the IC50 amounted to 0.21 nM in [2], 0.36 nM in assay [3], 3.6 nM in assay [6] and 2.9 nM in [7].

Turning to `C[C@](N)(CO)C(=O)Nc1ccc(OCCc2ccc(-c3ccoc3)cc2)cc1`, in the assay with Mus musculus, the Activity turned out to be 68%.

For `C[C@](N)(CO)C(=O)Nc1ccc(OCCc2ccc(Cl)c(Cl)c2)cc1`, the Activity with Mus musculus is on record as 10%.

Turning to `CCCCc1ccc(-c2ccc(NC(=O)[C@@](C)(N)CO)cc2)cc1`, the outcome in the assay with Mus musculus was inactive.

In the case of `C[C@](N)(CO)C(=O)Nc1ccc(-c2cccc(OCc3ccccc3)c2)cc1`, the Activity in the assay on Mus musculus is 31%.

Consider `COc1ccc(-c2ccc(NC(=O)[C@@](C)(N)CO)cc2)cc1`, for which the result in the assay with Mus musculus was inactive.

As for `CC(C)c1cccc(-c2ccc(NC(=O)[C@@](C)(N)CO)cc2)c1`, the Activity in the assay with Mus musculus came out at 22%.

On to `C[C@](N)(CO)C(=O)Nc1ccc(OCCCCC2CCCCC2)cc1`, for which the Activity with Mus musculus is reported as 74%.

In the case of `C[C@](N)(CO)C(=O)Nc1ccc(OCCc2ccc(-c3cccs3)cc2)cc1`, in the assay with Mus musculus, the Activity is listed as 78%.

On to `C[C@](N)(CO)C(=O)Nc1ccc(OCCCCc2cccs2)cc1`, for which the Activity with Mus musculus came to 66%.

As for `CCc1ccc(-c2ccc(CCOc3ccc(NC(=O)[C@@](C)(N)CO)cc3)cc2)cc1`, in the assay with Mus musculus, the outcome was inactive.

Turning to `Cc1ccccc1-c1ccc(CCOc2ccc(NC(=O)[C@@](C)(N)CO)cc2)cc1`, the Activity with Mus musculus is reported as 79%.

Consider `C[C@](N)(CO)C(=O)Nc1ccc(OCCc2ccc(C(F)(F)F)cc2)cc1`, for which, in the assay on Mus musculus, the result was inactive.

With `C[C@](N)(CO)C(=O)Nc1ccc(OCCc2ccc(-c3ccccc3)cc2)cc1`, in the assay on Mus musculus, the Activity is on record as 81%.

As for `C[C@](N)(COP(=O)(O)O)C(=O)Nc1ccc(OCCc2ccc(-c3ccccc3Cl)cc2)cc1`, the Ratio IC50 in the assay listed under Homo sapiens [1] came out at 190. Further, the 50% inhibitory concentration (IC50) in assay [2] is 0.84 nM; in assay [3], 160 nM.

Regarding `CCOc1ccc(-c2ccc(CCOc3ccc(NC(=O)[C@@](C)(N)CO)cc3)cc2)cc1`, the Activity in the assay with Mus musculus is reported as 10%.

On to `Cc1ccc(-c2ccc(NC(=O)[C@@](C)(N)CO)cc2)cc1`, for which the Activity with Mus musculus turned out to be 18%.

Turning to `C[C@](N)(COP(=O)(O)O)C(=O)Nc1ccc(OCCCCc2cccs2)cc1`, the Ratio IC50 in the assay listed under Homo sapiens [1] came out at 4. Besides, the IC50 in assay [2] was 30 nM; in [3], 120 nM.

As to `C[C@](N)(CO)C(=O)Nc1ccc(OCCc2ccc(Cl)cc2)cc1`, the outcome in the assay with Mus musculus was inactive.

`C[C@](N)(COP(=O)(O)O)C(=O)Nc1ccc(OCCc2cccc3ccccc23)cc1`: in the assay listed under Homo sapiens [1], the Ratio IC50 is 11. For the same compound, the IC50 in [2] is 220 nM; in [3], 2500 nM.

On to `C[C@](N)(CO)C(=O)Nc1ccc(OCCCCc2ccccc2)cc1`, for which, in the assay with Mus musculus, the Activity is recorded as 85%.

As for `C[C@](N)(CO)C(=O)Nc1ccc(OCCc2ccc(-c3ccc(Cl)cc3)cc2)cc1`, in the assay on Mus musculus, the outcome was inactive.

As to `Cc1ccccc1-c1ccc(CCOc2ccc(NC(=O)[C@@](C)(N)COP(=O)(O)O)cc2)cc1`, in the assay listed under Homo sapiens [1], the Ratio IC50 is 64. The values for the IC50 in assay [2] and in assay [3] were 0.78 nM and 50 nM, respectively.

On to `C[C@](N)(CO)C(=O)Nc1ccc(OCCc2cccc(-c3ccccc3)c2)cc1`, for which the result in the assay on Mus musculus was inactive.

With `CCCOc1cccc(Oc2ccc(NC(=O)[C@@](C)(N)CO)cc2)c1`, in the assay with Mus musculus, the Activity is on record as 33%.

For `C[C@](N)(CO)C(=O)Nc1ccc(OCCCCCc2ccccc2)cc1`, the Activity in the assay with Mus musculus was determined as 64%.

Take `CCCCOc1ccc(-c2ccc(NC(=O)[C@@](C)(N)CO)cc2)cc1`: in the assay on Mus musculus, the result was inactive.

With `C[C@](N)(CO)C(=O)Nc1ccc(OCCc2cccc3ccccc23)cc1`, the outcome with Mus musculus was inactive.

For `CC(C)Oc1cccc(Oc2ccc(NC(=O)[C@@](C)(N)CO)cc2)c1`, in the assay on Mus musculus, the outcome was inactive.

As to `CC(C)Oc1cccc(-c2ccc(NC(=O)[C@@](C)(N)CO)cc2)c1`, the Activity with Mus musculus worked out at 23%.

For the compound `C[C@](N)(CO)C(=O)Nc1ccc(-c2ccccc2)cc1`, in the assay on Mus musculus, the result was inactive.

Turning to `CCCCOc1cccc(-c2ccc(NC(=O)[C@@](C)(N)CO)cc2)c1`, the Activity with Mus musculus turned out to be 16%.

Turning to `C[C@](N)(COP(=O)(O)O)C(=O)Nc1ccc(OCCCc2ccc(-c3ccccc3)cc2)cc1`, the EC50 in assay [4] was 63.3 nM; in [8], 2.9 nM. For the same compound, in the assay filed under Homo sapiens [5], the Ratio EC50 came to 21.8. Moreover, in the assay on Mus musculus, the Activity is on record as 61%. Moreover, the IC50 amounted to 0.9 nM in assay [2], 27.1 nM in assay [3], 5.24 nM in assay [6] and 70.4 nM in [7].

For `C[C@](N)(CO)C(=O)Nc1ccc(OCCc2cccc(C(F)(F)F)c2)cc1`, in the assay with Mus musculus, the outcome was inactive.

`COc1cccc(-c2ccc(NC(=O)[C@@](C)(N)CO)cc2)c1`: in the assay with Mus musculus, the Activity turned out to be 34%.

With `C[C@](N)(CO)C(=O)Nc1ccc(OCCc2ccc(-c3cccnc3)cc2)cc1`, the Activity in the assay with Mus musculus is 60%.

Regarding `C[C@](N)(CO)C(=O)Nc1ccc(Oc2ccc(-c3ccccc3)cc2)cc1`, in the assay with Mus musculus, the Activity was 81%.

With `C[C@](N)(CO)C(=O)Nc1ccc(Oc2ccc(Cl)cc2)cc1`, the outcome in the assay with Mus musculus was inactive.

For the compound `CC(C)c1cccc(Oc2ccc(NC(=O)[C@@](C)(N)CO)cc2)c1`, the result in the assay on Mus musculus was inactive.

Take `C[C@](N)(CO)C(=O)Nc1ccc(Oc2cccc(C(F)(F)F)c2)cc1`: in the assay with Mus musculus, the result was inactive.

For `C[C@](N)(CO)C(=O)Nc1ccc(OCCc2ccc(-c3ccncc3)cc2)cc1`, the Activity in the assay with Mus musculus is recorded as 78%.

With `CCOc1ccc(CCOc2ccc(NC(=O)[C@@](C)(N)CO)cc2)cc1`, the result with Mus musculus was inactive.

Take `C[C@](N)(CO)C(=O)Nc1ccc(OCCc2ccc(-c3ccccc3C#N)cc2)cc1`: the Activity in the assay with Mus musculus was 78%.

As for `CCOc1cccc(Oc2ccc(NC(=O)[C@@](C)(N)CO)cc2)c1`, the outcome in the assay on Mus musculus was inactive.

For the compound `C[C@](N)(CO)C(=O)Nc1ccc(Oc2ccccc2)cc1`, the outcome in the assay on Mus musculus was inactive.

With `CCCCc1ccc(Oc2ccc(NC(=O)[C@@](C)(N)CO)cc2)cc1`, the Activity in the assay on Mus musculus was 10%.

For the compound `COc1cccc(Oc2ccc(NC(=O)[C@@](C)(N)CO)cc2)c1`, in the assay with Mus musculus, the outcome was inactive.

With `C[C@](N)(CO)C(=O)Nc1ccc(Oc2ccc(F)cc2)cc1`, the result with Mus musculus was inactive.

For the compound `CCc1ccc(-c2ccc(NC(=O)[C@@](C)(N)CO)cc2)cc1`, the Activity in the assay with Mus musculus was found to be 29%.

Turning to `CC(C)c1ccc(-c2ccc(CCOc3ccc(NC(=O)[C@@](C)(N)CO)cc3)cc2)cc1`, the result in the assay on Mus musculus was inactive.

As for `CCc1ccc(Oc2ccc(NC(=O)[C@@](C)(N)CO)cc2)cc1`, the result in the assay with Mus musculus was inactive.

`CCOc1cccc(-c2ccc(NC(=O)[C@@](C)(N)CO)cc2)c1`: in the assay on Mus musculus, the Activity is reported as 15%.

With `C[C@](N)(COP(=O)(O)O)C(=O)Nc1ccc(OCCc2cccc(-c3ccccc3)c2)cc1`, the Ratio IC50 in the assay filed under Homo sapiens [1] came to 5. Moreover, the IC50 is 2000 nM in assay [2] and 10000 nM in assay [3].

Take `Cc1noc(C)c1-c1ccc(CCOc2ccc(NC(=O)[C@@](C)(N)CO)cc2)cc1`: in the assay on Mus musculus, the Activity turned out to be 62%.
